Screens (PubChem)
Only some compounds are listed: those with a hit (about 2.8% of all), similar ones and a draw of the others.
GRIN3A LBD mod = modulators (binders) of human NR3A ligand-binding domain; NR3A LBD differential scanning fluorimetry, Tm shift; 0% = protein alone, 100% = glycine-bound protein; Tm shift relative to glycine control, % at 25 µM; 340,000 tested, 2.5% active; AID 1259313;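 active = melting temperature shift of at least 10% of the positive control shift, at one fixed dose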
Rtt109 HAT inh = inhibitors of Candida albicans Rtt109/Vps75 histone acetyltransferase. Q5AAJ8. purified Rtt109/Vps75, ThioGlo CoA-SH fluorescence, 4 h. inhibition, % at 34.9 µM. 330,000 tested, 0.16% active. AID 540336;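 active = inhibition of at least 50% in every replicate; inconclusive = best replicate reaches 50% inhibition but some replicates fall short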
T cell modulator = T cell immune modulation candidate | 2C CD8+ T cell-vesicle binding, flow cytometry; hits give low values | response (vesicle binding), % at 7 µM | 330,000 tested, 0.068% active | AID 2052;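 active = response, share of CD8 T cells binding vesicles, and their 90th percentile fluorescence all below set limits, cut at about 80% in these data, passing the limit was not always enough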;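 also: values below 100% mean blocked vesicle binding to the CD8+ T cells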
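Benchmarks: naked versus QL9-loaded vesicles / Assay system: purified 2C TCR transgenic mouse naive CD8+ T cells / Technique: high-throughput flow cytometry with anti-B7-1 and anti-CD8 staining / Timing: Cell–vesicle co-incubation 1.5 h at 37 °C, staining 20 min on ice / Read-out: percent CD8+ FL2 mean versus row control / Probe or stimulus: QL9-loaded Drosophila micro-vesicles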
GASC-1 inh = blocks human GASC-1 demethylase activity. AID 2099. inhibition, % at 2.35 µM. GST-JMJD2C(1-420) H3K9me3 demethylation, DELFIA europium. 330,000 tested, 0.069% active;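 active = more than half of a compound's replicate wells show inhibition beyond 50%, single wells judged on their own value; inconclusive = some, but no more than half, of replicates pass 50% inhibition; inactive = no replicate passes 50% inhibition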;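 also: signal counts dimethyl H3K9 product captured on neutravidin plate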
Target sequence (Q9H3R0 1-420 limits assumed): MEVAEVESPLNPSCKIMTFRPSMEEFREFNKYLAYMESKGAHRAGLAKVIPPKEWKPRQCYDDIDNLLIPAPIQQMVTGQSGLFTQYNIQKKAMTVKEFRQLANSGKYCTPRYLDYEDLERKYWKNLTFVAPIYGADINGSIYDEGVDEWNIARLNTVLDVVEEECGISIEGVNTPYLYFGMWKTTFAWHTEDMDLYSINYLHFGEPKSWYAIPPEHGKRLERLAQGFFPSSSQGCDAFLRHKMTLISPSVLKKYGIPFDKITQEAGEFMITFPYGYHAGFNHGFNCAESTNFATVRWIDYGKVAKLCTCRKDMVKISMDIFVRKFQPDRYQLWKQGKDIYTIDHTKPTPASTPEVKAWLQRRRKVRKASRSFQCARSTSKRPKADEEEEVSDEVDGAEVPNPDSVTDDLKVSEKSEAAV
Each line names hits and unclear results; the compound was inactive in the other large screens; ! = a repeat was not active.

Cc1cccc(NC(=O)NNC(=O)c2sccc2-n2cccc2)c1	GRIN3A LBD mod 13.4
C(=N\Nc1nc2ccccc2[nH]1)/c1c[nH]c2ccccc12	GRIN3A LBD mod 15
Cc1ccc(N(CC(=O)NCc2ccc(F)cc2)S(=O)(=O)c2c(C)n[nH]c2C)cc1	none
O=C1C=CC(=Nc2ccc3c(c2)Cc2cc(F)ccc2-3)O1	GRIN3A LBD mod 23 (no result: T cell modulator, GASC-1 inh)
CC(CNC(=O)CN1C(=O)NC2(CCOc3ccccc32)C1=O)c1ccccc1 (stereo not given)	none
Cc1cc(Br)c(NC(=O)c2c(-c3c(Cl)cccc3Cl)noc2C)c(Br)c1	GRIN3A LBD mod 12, T cell modulator 26
O=C(Cc1cccs1)Nc1ccc(C(=O)O)cc1	none
Cc1[nH]nc2c1C(c1ccc(-c3ccc(Cl)cc3)o1)C(C#N)=C(N)O2 (stereo not given)	GRIN3A LBD mod 14
Cc1ccc(NC(=O)c2cccc(Oc3ccc([N+](=O)[O-])cc3)c2)c(C(=O)O)c1	none
O=C(CCCCl)NC(=S)Nc1ccc(N2CCOCC2)cc1	none
CC1(C)C[C@@H](O)[C@]2(C)CC[C@]3(C)C(=CCC4[C@@]5(C)CC[C@H](O)[C@](C)(CO)C5CC[C@]43C)[C@@H]2C1 (stereo not given in full)	none (no result: GASC-1 inh)
COc1ccc(NC(=O)CSc2nnc(-c3cccc(O)c3)o2)cc1	GRIN3A LBD mod 14
CCOP(=O)(OCC)/C(C#N)=C/c1ccc(-c2ccc(F)cc2F)o1	GRIN3A LBD mod 13.3
Cc1ccc(Nc2nc(C)cs2)cc1	GRIN3A LBD mod 26
COc1ccc([N+](=O)[O-])cc1NC(=O)CC1SC(=Nc2cccc(C)c2C)N(/N=C/c2cccc(OC)c2OC)C1=O (stereo not given)	GRIN3A LBD mod 21!
COc1ccc2cc(-c3ccsc3)ncc2c1	GRIN3A LBD mod 30
Oc1[nH]c2ccc(Br)cc2c1N=Nc1ccc(C(F)(F)F)cn1	GRIN3A LBD mod 21 (no result: Rtt109 HAT inh)
Cc1ccc(S(=O)(=O)N2CC(O)CC2C(=O)OCC(=O)c2ccccc2Cl)cc1C (stereo not given)	GRIN3A LBD mod 24.5
CCC(=Cc1ccccc1OC)c1ccncc1	none (no result: T cell modulator, GASC-1 inh)
Cc1cnc(C(=O)N2CCN(S(=O)(=O)c3cccc(Br)c3)CC2)cn1	none
O=C(Nc1ccc(OCC(F)(F)C(F)F)cc1)c1ccncc1	none
C/C(CC(=O)Nc1ccc(Cl)c(C(F)(F)F)c1)=N\NC(=O)c1ccccc1O	GRIN3A LBD mod 24
O=C(N/N=C/c1cccc(O)c1)NC1CCCCC1	none
CCCCc1ccc(-n2c(Cc3cccs3)n[nH]c2=S)cc1	Rtt109 HAT inh 71.8
Cc1cc(OCCCC(=O)NCCc2nnc3ccccn23)ccc1Cl	none
Cc1ccc(N(CCC(=O)N2CCOCC2)S(=O)(=O)c2ccccc2)cc1	none
Cc1cc2ncn(/N=C/c3ccc([N+](=O)[O-])s3)c2cc1C	GRIN3A LBD mod 26.8
O=C(Nc1cc([N+](=O)[O-])ccc1Cl)C(Sc1ccccc1)c1ccccc1 (stereo not given)	none
Clc1ccc2c(c1)c1cc(Cl)ccc1n2CN1CCOCC1	GRIN3A LBD mod 11
COc1cccc(OCc2cc(/C=N/Nc3ccc(C(=O)O)cc3)ccc2OC)c1	Rtt109 HAT inh 50
O=C(O)CCN1C(=O)/C(=C\c2cccc(Oc3ccccc3)c2)SC1=S	GRIN3A LBD mod 14
COc1cc(NC(=O)c2ccno2)cc(C(=O)Nc2cccc(C(F)(F)F)c2)c1	none
CSc1nnc(-c2ccc(Cl)cc2Cl)o1	none
CC(=O)Nc1ccc2ccccc2c1	none
COc1ccc(-c2nn(-c3ccccc3)cc2/C=N/NC(N)=S)cc1OC	GRIN3A LBD mod 19
CC(=O)N(C(C)=O)c1ncc2c([nH]c3ccccc32)c1C#N	none
CCC(C)[C@H](NS(=O)(=O)c1ccc(C)cc1)C(=O)N1CCC(C(=O)N2CCC(C(N)=O)CC2)CC1 (stereo not given in full)	none (no result: GASC-1 inh)
CC(=O)Nc1ccc(Nc2nc(-c3c(C)nc4ccccn34)cs2)cc1	GRIN3A LBD mod 13 (no result: Rtt109 HAT inh)
Nc1nonc1-n1nnc(C(=O)N/N=C/c2cccnc2)c1CSC1=NCCS1	none
CCn1c(=O)c(CCC(=O)N2CCN(c3ccccn3)CC2)c(C)c2c(C)nn(-c3ccccc3)c21	none
O=C(COc1cc2oc(=O)cc(-c3ccccc3)c2cc1Cl)NCCN1CCOCC1	none
COc1ccc(/C(O)=C2/C(=O)C(=O)N(Cc3cccnc3)C2c2ccco2)cc1OC (stereo not given)	T cell modulator 48
Cc1cc(C(=O)NNC(=S)NCc2ccco2)n(C)n1	none
O=C(N/N=C/c1ccc(-c2cccc([N+](=O)[O-])c2)o1)[C@H]1C[C@@H]1c1ccccc1	GRIN3A LBD mod 14.8
Cc1cc(C)c(NC(=O)CCc2c(C)noc2C)c(C)c1	none
CCCNC(=O)C1CN(C(=O)c2nn(Cc3ccccc3)c(=O)c3ccccc23)c2ccccc2O1 (stereo not given)	none
C/C(=N\Nc1cccc([N+](=O)[O-])c1)c1cc2ccccc2o1	GRIN3A LBD mod 29 (no result: Rtt109 HAT inh)
FC(F)Oc1ccc(/C=N/NC(=S)Nc2cc(C(F)(F)F)ccc2Cl)cc1	GRIN3A LBD mod 35
CCCCCCCCCn1c2c(c(=N)c3c1CCC3)CCC2	Rtt109 HAT inh 67.9
COc1ccc(C(=O)OCC(=O)NC2CC2)cc1OC	none (no result: GASC-1 inh)
CCC1(OC(=O)CN(C)C)C(=O)OCc2c1cc1n(c2=O)Cc2cc3c(N)cccc3nc2-1 (stereo not given)	none (no result: T cell modulator, GASC-1 inh)
CC(C)Cc1csc(NC(=O)c2ccc(Cl)cc2)c1C(=O)O	none
Cc1ccc(/C=N/Nc2cc(C)nc(NCc3ccccc3)n2)cc1	none
CC1CC1C(=O)N(C)CC(=O)Nc1ccccc1Br (stereo not given)	none
CC(C)CCNC(=O)NC(=O)COC(=O)/C=C/c1cnc2ccccc2n1	GRIN3A LBD mod 11
O=c1oc2ccccc2cc1-c1csc(Nc2nc3c(F)cccc3s2)n1	GRIN3A LBD mod 23
O=C(CN1CCN(c2ccccc2F)CC1)N1CCc2ccccc21	none
COc1cccc(CN(C)c2nc(-c3cccs3)nc3ccccc23)c1	none (no result: Rtt109 HAT inh)
CCCc1c(C(=O)N/N=C/c2ccc(C)s2)nnn1-c1nonc1N	none
CC(=O)Nc1sc(N/N=C\c2cccc(Cl)c2)nc1-c1cccs1	GRIN3A LBD mod 13.8
Cc1ccc(C(=O)Nc2ccc(C(=O)N/N=C/c3cccnc3)cc2)cc1	GRIN3A LBD mod 11
